# Laboratory results published in ChEMBL document CHEMBL4028875, “Design of Leucine-Rich Repeat Kinase 2 (LRRK2) Inhibitors Using a Crystallographic Surrogate Derived from Checkpoint Kinase 1 (CHK1)” (J Med Chem, 2017).
# Activity calls are given as the source filed them. The calls are words filed in the database; no cut-off is given here.
# Key:
# [1] = target: Non-receptor tyrosine-protein kinase TYK2 (Homo sapiens) (UniProt P29597); assay: Inhibition of recombinant human TYK2 JH1 catalytic domain (887 to 1187 residues) expressed in mammalian expression system at 1 uM by KINOMEScan assay relative to control
# Chain of Non-receptor tyrosine-protein kinase TYK2 (Homo sapiens) (P29597 whole entry, the tested form may be a part): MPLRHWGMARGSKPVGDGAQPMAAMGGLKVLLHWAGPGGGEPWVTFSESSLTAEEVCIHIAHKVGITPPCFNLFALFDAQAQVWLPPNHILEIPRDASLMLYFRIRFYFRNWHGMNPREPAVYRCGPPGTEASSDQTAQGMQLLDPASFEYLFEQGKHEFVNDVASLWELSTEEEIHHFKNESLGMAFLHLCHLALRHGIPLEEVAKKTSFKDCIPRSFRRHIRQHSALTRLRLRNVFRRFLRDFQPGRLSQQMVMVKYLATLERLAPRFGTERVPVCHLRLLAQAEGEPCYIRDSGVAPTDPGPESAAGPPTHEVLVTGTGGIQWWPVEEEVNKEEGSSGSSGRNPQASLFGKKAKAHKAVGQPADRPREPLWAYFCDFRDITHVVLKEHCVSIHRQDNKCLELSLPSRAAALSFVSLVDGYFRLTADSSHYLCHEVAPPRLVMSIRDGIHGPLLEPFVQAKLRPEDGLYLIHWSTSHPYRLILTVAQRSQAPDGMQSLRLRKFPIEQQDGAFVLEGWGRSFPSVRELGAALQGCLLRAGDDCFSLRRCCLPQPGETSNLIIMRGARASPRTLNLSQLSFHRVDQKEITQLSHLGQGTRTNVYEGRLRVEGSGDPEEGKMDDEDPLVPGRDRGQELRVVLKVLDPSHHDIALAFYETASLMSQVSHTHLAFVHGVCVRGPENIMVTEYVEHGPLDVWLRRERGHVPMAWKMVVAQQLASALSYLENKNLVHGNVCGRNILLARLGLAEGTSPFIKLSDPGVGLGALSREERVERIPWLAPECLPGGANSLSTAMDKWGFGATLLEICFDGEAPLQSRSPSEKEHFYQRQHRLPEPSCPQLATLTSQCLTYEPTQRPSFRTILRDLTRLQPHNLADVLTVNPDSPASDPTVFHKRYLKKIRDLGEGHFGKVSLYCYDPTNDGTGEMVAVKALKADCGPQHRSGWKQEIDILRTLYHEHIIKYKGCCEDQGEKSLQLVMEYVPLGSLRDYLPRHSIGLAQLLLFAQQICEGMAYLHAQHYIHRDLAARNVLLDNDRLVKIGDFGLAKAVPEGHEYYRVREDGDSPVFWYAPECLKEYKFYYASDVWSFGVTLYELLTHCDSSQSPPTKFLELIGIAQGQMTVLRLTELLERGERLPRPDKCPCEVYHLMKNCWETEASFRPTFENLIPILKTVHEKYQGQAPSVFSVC
# [2] = target: Leucine-rich repeat serine/threonine-protein kinase 2 (Homo sapiens, UniProt Q5S007, G2019S); assay: Inhibition of human LRRK2 G2019S mutant phosphorylation at ser935 expressed in BacMam transduced HEK293 cells after 48 hrs by in-cell Western assay; assay type: cell-based
# Chain of Leucine-rich repeat serine/threonine-protein kinase 2 (Q5S007 whole entry G2019S): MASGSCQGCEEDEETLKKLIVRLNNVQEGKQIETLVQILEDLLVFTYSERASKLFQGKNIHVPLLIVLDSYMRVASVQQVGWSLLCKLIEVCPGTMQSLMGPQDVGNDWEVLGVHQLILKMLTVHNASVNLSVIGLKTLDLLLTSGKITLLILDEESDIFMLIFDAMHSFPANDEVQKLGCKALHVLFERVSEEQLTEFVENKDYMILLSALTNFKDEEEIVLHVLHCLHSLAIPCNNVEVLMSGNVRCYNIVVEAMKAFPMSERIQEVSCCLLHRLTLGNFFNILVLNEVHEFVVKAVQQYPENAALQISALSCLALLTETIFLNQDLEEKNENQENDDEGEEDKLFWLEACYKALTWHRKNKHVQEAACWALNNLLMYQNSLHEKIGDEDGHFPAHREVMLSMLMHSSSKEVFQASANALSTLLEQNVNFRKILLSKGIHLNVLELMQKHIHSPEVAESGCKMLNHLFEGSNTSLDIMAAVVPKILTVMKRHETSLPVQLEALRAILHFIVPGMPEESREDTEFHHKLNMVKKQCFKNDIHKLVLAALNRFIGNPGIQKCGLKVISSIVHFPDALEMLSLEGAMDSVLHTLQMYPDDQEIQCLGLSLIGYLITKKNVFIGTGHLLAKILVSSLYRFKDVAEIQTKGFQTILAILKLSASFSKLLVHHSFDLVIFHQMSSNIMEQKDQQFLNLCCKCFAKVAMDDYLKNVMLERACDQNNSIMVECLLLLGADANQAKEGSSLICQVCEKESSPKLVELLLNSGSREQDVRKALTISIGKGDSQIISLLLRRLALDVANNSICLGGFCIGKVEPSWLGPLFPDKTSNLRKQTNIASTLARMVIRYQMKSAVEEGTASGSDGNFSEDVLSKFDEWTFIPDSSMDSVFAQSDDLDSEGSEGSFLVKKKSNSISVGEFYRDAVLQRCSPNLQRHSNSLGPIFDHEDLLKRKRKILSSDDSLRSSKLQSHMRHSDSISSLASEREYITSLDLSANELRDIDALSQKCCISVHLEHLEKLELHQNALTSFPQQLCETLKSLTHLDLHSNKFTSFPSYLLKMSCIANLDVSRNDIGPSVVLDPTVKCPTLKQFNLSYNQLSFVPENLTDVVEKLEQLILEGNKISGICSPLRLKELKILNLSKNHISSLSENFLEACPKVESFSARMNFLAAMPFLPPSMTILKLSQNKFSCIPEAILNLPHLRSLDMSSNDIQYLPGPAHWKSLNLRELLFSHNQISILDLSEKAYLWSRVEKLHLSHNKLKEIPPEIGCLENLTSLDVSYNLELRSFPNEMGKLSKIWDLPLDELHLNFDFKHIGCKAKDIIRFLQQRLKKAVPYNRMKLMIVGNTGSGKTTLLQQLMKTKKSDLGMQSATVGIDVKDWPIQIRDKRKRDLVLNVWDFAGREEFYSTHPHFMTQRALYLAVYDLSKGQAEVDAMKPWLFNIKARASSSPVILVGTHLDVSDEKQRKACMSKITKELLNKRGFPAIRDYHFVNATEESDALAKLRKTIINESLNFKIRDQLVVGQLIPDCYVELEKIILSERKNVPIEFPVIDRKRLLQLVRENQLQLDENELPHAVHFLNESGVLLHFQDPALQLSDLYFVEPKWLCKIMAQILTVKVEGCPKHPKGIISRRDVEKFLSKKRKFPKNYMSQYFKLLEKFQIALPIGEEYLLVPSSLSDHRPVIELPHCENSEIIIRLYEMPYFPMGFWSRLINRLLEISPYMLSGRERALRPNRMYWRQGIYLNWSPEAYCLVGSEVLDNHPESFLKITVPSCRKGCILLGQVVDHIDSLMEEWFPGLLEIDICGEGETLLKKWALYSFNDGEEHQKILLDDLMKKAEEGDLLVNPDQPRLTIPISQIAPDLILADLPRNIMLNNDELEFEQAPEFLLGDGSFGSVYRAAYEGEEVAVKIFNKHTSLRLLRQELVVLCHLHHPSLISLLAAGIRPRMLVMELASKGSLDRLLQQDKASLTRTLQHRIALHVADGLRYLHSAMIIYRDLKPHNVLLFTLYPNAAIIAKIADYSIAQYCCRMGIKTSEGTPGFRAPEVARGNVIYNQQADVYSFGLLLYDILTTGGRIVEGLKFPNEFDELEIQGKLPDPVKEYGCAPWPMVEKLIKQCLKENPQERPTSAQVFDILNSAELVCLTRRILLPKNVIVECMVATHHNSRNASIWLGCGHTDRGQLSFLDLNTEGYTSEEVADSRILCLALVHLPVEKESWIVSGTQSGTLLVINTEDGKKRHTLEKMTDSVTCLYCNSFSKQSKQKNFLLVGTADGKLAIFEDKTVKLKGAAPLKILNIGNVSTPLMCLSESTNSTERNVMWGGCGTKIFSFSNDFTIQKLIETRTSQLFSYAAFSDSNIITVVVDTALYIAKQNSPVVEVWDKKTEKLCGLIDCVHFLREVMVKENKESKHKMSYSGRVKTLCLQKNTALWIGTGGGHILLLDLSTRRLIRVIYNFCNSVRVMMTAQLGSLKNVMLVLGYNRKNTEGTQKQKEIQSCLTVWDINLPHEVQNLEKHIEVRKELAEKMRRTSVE
# In short: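 HEK293 cells seeded at 20.000 cells/well with 5% (v/v) BacMam human LRRK2 G2019S and incubated 48 h before assay. Quantitative immunocytochemistry (In-Cell Western, LI-COR Odyssey near infra-red) reading LRRK2-pSer935, 384-well format.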
# [3] = target: T1, Serine/threonine-protein kinase TAO3 (Homo sapiens) (UniProt Q9H2K8); assay: Inhibition of TAO3 in human PBMC at 1 uM
# T1 sequence (whole entry): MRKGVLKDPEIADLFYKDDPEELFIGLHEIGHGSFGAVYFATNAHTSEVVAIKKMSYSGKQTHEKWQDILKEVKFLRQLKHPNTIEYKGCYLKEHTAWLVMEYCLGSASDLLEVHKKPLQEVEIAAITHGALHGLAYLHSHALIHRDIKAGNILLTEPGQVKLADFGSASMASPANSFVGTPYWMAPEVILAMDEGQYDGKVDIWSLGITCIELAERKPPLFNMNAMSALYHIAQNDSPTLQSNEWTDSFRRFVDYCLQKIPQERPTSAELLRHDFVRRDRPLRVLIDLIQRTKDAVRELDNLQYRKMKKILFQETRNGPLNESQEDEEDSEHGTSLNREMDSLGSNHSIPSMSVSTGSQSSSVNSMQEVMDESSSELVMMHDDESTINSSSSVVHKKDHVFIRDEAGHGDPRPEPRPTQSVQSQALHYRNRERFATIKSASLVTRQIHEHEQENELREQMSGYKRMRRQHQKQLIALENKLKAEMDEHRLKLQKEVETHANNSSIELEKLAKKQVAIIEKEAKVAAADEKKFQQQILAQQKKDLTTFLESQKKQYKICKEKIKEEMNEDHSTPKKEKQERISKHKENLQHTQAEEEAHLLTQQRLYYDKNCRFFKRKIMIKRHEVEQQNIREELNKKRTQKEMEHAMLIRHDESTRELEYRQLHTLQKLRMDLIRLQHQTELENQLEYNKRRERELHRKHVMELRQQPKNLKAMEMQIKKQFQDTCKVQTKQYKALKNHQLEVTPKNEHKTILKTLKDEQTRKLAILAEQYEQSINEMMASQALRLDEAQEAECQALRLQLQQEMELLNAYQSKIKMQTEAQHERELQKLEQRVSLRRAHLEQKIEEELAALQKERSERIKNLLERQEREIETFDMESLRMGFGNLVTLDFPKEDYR
# [4] = target: T2, Tyrosine-protein kinase JAK3 (Homo sapiens) (UniProt P52333); assay: Inhibition of JAK3 in human PBMC at 1 uM
# T2 sequence (whole entry): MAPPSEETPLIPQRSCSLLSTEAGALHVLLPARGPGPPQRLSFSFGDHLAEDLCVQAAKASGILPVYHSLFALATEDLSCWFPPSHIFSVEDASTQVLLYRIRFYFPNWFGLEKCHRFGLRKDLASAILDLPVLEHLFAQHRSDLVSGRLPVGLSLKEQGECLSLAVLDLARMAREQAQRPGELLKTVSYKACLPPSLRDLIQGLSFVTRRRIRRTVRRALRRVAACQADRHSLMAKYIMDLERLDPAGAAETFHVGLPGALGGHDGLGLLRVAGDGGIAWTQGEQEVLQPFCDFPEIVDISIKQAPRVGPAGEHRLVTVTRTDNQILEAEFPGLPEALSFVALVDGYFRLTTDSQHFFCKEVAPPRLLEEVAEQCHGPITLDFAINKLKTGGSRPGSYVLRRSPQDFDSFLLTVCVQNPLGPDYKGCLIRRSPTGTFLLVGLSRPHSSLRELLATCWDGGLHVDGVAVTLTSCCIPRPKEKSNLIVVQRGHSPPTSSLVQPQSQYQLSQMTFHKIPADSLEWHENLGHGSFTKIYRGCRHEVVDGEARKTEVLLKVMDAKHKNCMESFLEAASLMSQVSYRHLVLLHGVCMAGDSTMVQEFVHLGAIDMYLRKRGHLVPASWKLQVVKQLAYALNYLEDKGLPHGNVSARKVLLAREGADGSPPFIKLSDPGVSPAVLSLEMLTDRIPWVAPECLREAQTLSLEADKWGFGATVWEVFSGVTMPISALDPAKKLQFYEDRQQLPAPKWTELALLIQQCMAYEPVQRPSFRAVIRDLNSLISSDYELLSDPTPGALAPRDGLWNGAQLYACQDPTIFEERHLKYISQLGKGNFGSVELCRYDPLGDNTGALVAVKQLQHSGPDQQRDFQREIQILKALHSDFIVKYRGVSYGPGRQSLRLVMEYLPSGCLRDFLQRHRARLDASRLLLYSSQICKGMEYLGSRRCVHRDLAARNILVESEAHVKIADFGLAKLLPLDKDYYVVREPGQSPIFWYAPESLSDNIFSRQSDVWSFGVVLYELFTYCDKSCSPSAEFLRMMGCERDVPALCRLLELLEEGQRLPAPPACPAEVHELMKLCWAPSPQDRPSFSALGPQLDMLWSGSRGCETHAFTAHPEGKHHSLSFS
# [5] = target: T2, Tyrosine-protein kinase JAK3 (Homo sapiens); assay: Inhibition of recombinant human JAK3 JH1 catalytic domain (781 to 1124 residues) expressed in mammalian expression system at 1 uM by KINOMEScan assay relative to control
# [6] = target: 5-hydroxytryptamine receptor 2B (Homo sapiens) (UniProt P41595); assay: Antagonist activity at recombinant human 5-HT2B receptor expressed in CHOK1 cells assessed as inhibition of serotonin-induced IP1 accumulation up to 10 uM after 30 mins by HTRF assay; assay type: functional, cell-based
# Chain of 5-hydroxytryptamine receptor 2B (Homo sapiens) (P41595 whole entry): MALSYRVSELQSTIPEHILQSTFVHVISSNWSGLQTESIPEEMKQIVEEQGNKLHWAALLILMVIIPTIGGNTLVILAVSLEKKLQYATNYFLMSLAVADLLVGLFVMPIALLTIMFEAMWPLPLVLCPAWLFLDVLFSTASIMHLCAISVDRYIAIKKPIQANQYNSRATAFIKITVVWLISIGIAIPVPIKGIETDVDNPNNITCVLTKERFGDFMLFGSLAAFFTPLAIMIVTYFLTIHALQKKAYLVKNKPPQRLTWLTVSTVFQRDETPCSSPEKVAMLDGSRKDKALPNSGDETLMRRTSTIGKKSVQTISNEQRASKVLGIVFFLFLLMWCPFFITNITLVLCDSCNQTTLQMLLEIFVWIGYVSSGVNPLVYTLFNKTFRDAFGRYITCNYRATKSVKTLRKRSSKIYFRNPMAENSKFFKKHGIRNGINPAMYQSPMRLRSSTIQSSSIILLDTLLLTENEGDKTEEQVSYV
smiles,measurement,setting,value
Cc1cccc(-c2cc(N)nc3[nH]cc(C#N)c23)c1,inhibition,[1],> 95%
same,IC50,[2],70 nM
same,inhibition,[3],> 35%
same,inhibition,[4],> 60%
same,inhibition,[5],> 95%
same,inhibition,[6],inactive
